Reference: ChEMBL document CHEMBL2321737, “Selective inhibition of glycosyltransferases by bivalent imidazolium salts” (Bioorg Med Chem, 2013)
Several values for one entry are separate records, joined by “and”; a condition that tells them apart may be missing. Equal values may be shown once. Activity calls are given as the source filed them. No cut-off for these calls is given here.

Tests used:
[1] = target: T1, Beta-1,4-galactosyltransferase 1 (Homo sapiens) (UniProt P15291); test: Inhibition of human recombinant soluble His-tagged beta4-GalT1 expressed in Escherichia coli BL21 using GlcNAcbeta-Bn as substrate at 0.5 mM after 1 hr relative to control
T1 sequence (whole entry): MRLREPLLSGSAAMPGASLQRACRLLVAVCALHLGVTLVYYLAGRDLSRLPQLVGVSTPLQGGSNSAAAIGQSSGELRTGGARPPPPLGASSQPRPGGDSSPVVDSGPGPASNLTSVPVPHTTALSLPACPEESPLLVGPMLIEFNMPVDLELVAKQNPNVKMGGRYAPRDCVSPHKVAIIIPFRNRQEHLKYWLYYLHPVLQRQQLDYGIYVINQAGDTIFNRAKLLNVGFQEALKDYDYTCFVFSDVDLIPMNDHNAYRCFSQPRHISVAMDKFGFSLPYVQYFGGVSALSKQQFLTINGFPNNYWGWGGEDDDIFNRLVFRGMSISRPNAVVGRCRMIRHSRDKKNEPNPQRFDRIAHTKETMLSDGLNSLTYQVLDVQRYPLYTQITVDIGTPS
In short: (§1)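 Single point at 0.5 mM bis-imidazolium salt, 10% ethanol. Acceptor 0.5 mM GlcNAcβ-Bn, donor 0.5 mM UDP-Gal. […] Enzyme: 0.34 µg His-tagged human β4-GalT1 from BL21, or bovine milk β4-GalT1. Mean ± SD of replicates.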

[2] = target: T2, Beta-1,3-galactosyltransferase 5 (Homo sapiens) (UniProt Q9Y2C3); test: Inhibition of human recombinant soluble His-tagged beta3-GalT5 expressed in insect cells using GlcNAcbeta-Bn as substrate at 0.5 mM after 1 hr relative to control
T2 sequence (whole entry): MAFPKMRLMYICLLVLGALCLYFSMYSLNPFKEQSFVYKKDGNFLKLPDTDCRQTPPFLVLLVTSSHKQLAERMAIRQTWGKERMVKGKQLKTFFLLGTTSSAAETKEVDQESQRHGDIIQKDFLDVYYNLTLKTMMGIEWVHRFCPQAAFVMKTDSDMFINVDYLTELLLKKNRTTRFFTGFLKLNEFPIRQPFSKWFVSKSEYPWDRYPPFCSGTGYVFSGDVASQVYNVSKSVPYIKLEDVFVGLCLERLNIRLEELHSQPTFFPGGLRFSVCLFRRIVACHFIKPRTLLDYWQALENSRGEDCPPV
In short: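 Soluble His-tagged human β3-GalT5 expressed in insect cells and purified, 0.37 µg. Acceptor 0.5 mM GlcNAcβ-Bn, donor 0.5 mM UDP-Gal, inhibitor 0.5 mM bis-imidazolium salt in 10% ethanol. 1 h at 37 °C. Product isolated on AG1-X8 resin and counted by scintillation. % inhibition versus no-inhibitor control; blanks lacked acceptor. Mean ± SD of replicates.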

[3] = target: T3, Beta-1,4-galactosyltransferase 1 (Bos taurus, UniProt P08037); test: Inhibition of bovine milk beta4-GalT1 using GlcNAcbeta-Bn as substrate after 1 hr relative to control
T3 sequence (P08037 whole entry): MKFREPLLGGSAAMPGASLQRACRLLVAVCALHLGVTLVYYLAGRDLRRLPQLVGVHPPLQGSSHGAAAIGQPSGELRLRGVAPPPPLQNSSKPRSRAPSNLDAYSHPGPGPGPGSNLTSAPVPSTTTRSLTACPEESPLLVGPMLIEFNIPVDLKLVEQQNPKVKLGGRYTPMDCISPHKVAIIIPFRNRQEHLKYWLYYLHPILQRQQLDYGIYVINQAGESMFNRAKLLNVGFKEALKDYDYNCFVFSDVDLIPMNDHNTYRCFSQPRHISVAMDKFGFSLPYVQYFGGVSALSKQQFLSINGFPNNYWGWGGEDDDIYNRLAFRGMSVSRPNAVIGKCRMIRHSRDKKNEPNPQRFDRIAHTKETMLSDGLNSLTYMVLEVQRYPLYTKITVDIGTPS
In short: (§2)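 Dose-response series of bis-imidazolium salt in 10% ethanol, 0.5 mM GlcNAcβ-Bn acceptor, 0.5 mM UDP-Gal donor. 1 h at 37 °C. Product isolated on AG1-X8 anion-exchange resin (chloride form) with water elution, then scintillation counting. Controls lacked acceptor or inhibitor. IC50 fitted from inhibition curves. Enzyme source: bovine milk β4-GalT1 or bacterially expressed, purified human β4-GalT1.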

[4] = target: T4, Beta-1,4-galactosyltransferase 1 (Homo sapiens, UniProt P15291); test: Inhibition of human recombinant soluble His-tagged beta4-GalT1 expressed in Escherichia coli BL21 using GlcNAcbeta-Bn as substrate after 1 hr relative to control; in short: as §2
T4 sequence (P15291 whole entry): T1 sequence (whole entry)

[5] = target: Beta-1,3-galactosyltransferase 5 (Homo sapiens) (UniProt Q9Y2C3); test: Inhibition of human recombinant soluble His-tagged beta3-GalT5 expressed in insect cells using GlcNAcbeta-Bn as substrate after 1 hr
[6] = organism: Bos taurus; test: Inhibition of bovine polypeptide GalNAcT1 using AQPTPPP as substrate at 0.5 mM after 1 hr relative to control
[7] = target: T5, Alpha-1,6-mannosyl-glycoprotein 2-beta-N-acetylglucosaminyltransferase (Homo sapiens) (UniProt Q10469); test: Inhibition of human GNT2 […] using GnMan3-octyl as substrate at 0.5 mM after 1 hr in presence of phosphatidylcholine
T5 sequence (whole entry): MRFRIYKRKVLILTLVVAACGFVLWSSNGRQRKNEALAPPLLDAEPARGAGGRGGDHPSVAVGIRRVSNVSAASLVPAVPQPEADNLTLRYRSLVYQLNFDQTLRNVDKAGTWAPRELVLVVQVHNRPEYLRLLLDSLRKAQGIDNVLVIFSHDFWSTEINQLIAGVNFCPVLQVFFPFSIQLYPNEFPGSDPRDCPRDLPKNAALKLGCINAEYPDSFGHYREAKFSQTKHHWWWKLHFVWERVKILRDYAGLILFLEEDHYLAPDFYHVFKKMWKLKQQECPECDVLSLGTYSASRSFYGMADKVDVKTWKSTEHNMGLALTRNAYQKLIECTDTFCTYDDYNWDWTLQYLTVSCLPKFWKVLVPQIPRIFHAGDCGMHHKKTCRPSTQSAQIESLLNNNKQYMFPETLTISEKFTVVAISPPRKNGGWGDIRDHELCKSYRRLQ

[8] = organism: Homo sapiens; test: Inhibition of human C2GnT2 using GlcNAcbeta3GalNAcalpha-pnp as substrate at 0.5 mM after 1 hr in presence of phosphatidylcholine
[9] = organism: Homo sapiens; test: Inhibition of human C2GnT2 using Galbeta3GalNAcalpha-Bn as substrate at 0.5 mM after 1 hr in presence of phosphatidylcholine
[10] = target: T6, Acetylgalactosaminyl-O-glycosyl-glycoprotein beta-1,3-N-acetylglucosaminyltransferase (Homo sapiens) (UniProt Q6ZMB0); test: Inhibition of human B3GnT6 using GalNAcalpha-Bn as substrate at 0.5 mM after 1 hr in presence of phosphatidylcholine
T6 sequence (whole entry): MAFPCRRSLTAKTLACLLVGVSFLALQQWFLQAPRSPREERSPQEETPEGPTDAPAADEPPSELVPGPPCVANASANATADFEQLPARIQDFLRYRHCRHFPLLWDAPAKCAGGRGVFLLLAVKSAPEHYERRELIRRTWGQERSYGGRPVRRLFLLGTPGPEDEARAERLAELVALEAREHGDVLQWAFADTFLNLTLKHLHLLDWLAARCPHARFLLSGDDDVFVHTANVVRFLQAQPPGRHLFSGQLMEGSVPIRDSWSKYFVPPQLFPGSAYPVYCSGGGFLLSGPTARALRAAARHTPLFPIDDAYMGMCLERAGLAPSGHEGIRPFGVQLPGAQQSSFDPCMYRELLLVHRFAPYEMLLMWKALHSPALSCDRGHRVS

[11] = target: T7, Beta-1,3-galactosyl-O-glycosyl-glycoprotein beta-1,6-N-acetylglucosaminyltransferase (Homo sapiens) (UniProt Q02742); test: Inhibition of human C2GnT1 using Galbeta3GalNAcalpha-Bn as substrate at 0.5 mM after 1 hr in presence of phosphatidylcholine
T7 sequence (whole entry): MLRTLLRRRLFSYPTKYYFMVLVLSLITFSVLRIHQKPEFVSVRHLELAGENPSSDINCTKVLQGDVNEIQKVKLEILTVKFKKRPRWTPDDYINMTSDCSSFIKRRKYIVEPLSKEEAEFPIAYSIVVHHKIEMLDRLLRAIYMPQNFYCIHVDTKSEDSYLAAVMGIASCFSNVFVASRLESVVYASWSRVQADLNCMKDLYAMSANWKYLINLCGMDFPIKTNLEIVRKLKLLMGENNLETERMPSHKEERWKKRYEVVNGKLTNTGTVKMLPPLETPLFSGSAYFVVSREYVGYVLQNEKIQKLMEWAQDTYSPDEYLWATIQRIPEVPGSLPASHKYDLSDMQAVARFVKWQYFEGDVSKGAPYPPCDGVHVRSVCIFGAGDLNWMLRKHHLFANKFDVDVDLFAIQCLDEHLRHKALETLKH

[12] = target: T8, Beta-1,4-galactosyltransferase 1 (Bos taurus) (UniProt P08037); test: Inhibition of bovine milk beta4-GalT1 using GlcNAcbeta-Bn as substrate at 0.5 mM after 1 hr relative to control; in short: as §1
T8 sequence (whole entry): T3 sequence (P08037 whole entry)

[13] = target: Glycoprotein-N-acetylgalactosamine 3-beta-galactosyltransferase 1 (Homo sapiens) (UniProt Q9NS00); test: Inhibition of human C1GalT Gal-transferase using GalNAcalpha-Bn as substrate at 0.5 mM after 1 hr in presence of phosphatidylcholine
Chain of Glycoprotein-N-acetylgalactosamine 3-beta-galactosyltransferase 1 (Homo sapiens) (Q9NS00 whole entry): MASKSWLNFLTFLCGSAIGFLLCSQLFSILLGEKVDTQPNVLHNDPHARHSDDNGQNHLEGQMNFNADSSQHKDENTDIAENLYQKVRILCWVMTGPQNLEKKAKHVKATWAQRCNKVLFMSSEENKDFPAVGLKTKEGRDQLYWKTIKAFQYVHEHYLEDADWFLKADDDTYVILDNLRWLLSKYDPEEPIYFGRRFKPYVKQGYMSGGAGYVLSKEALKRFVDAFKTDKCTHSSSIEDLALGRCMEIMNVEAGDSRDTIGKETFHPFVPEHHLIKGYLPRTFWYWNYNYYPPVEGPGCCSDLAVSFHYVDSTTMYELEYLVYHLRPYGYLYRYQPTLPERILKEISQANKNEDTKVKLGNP

[14] = Inhibition of human GNT1 using Man3-octyl as substrate at 0.5 mM after 1 hr in presence of phosphatidylcholine
[15] = target: Beta-1,3-galactosyltransferase 5 (Homo sapiens) (UniProt Q9Y2C3); test: Inhibition of human recombinant soluble His-tagged beta3-GalT5 expressed in insect cells using GlcNAcbeta-Bn as substrate at 0.5 mM after 1 hr in presence of triton X-100
[16] = target: Beta-1,3-galactosyltransferase 5 (Homo sapiens) (UniProt Q9Y2C3); test: Inhibition of human recombinant soluble His-tagged beta3-GalT5 expressed in insect cells using GlcNAcbeta-Bn as substrate at 0.5 mM after 1 hr in presence of phosphatidylcholine

Compound	inhibition [1]	inhibition [2]	further results
C[n+]1ccn(CCCCCCCCCCCCCn2cc[n+](C)c2)c1	< 1%	< 1%	–
c1cn(CCCCCCn2ccnc2)cn1	< 1%	< 1%	–
c1cn(CCCCCCCCCCCCCCCCCCn2ccnc2)cn1	< 1%	< 1%	–
C[n+]1ccn(CCCCCCCCCCCCCCCCn2cc[n+](C)c2)c1	< 1%	< 1%	–
C[n+]1ccn(CCCCn2cc[n+](C)c2)c1	< 1%	< 1%	–
C[n+]1ccn(CCCCCCCCn2cc[n+](C)c2)c1	< 1%	< 1%	–
C[n+]1ccn(CCCCCCCCCCCCCCCCCCCCn2cc[n+](C)c2)c1 [listing 1 of 3 here]	–	–	IC50 [3]: 730 µM; IC50 [4]: 1960 µM; IC50 [5]: 440 µM
C[n+]1ccn(CCCCCCn2cc[n+](C)c2)c1	< 1%	< 1%	–
c1cn(CCCCCCCCCCCCn2ccnc2)cn1	< 1%	< 1%	–
c1cn(CCCCCCCCCCCCCCCCn2ccnc2)cn1	< 1%	< 1%	–
c1cn(CCCCCCCCCCCCCCn2ccnc2)cn1	< 1%	< 1%	–
C[n+]1ccn(CCCCCCCCCCCCCCCCCCn2cc[n+](C)c2)c1	< 1%	< 5%	–
c1cn(CCCCCCCCCCCCCn2ccnc2)cn1	< 1%	< 1%	–
c1cn(CCCCCCCCn2ccnc2)cn1	< 1%	< 1%	–
c1cn(CCCCCCCCCCCCCCCn2ccnc2)cn1	< 1%	< 1%	–
C[n+]1ccn(CCCCCCCCCCCCCCn2cc[n+](C)c2)c1	< 1%	< 1%	–
C[n+]1ccn(CCCCCCCCCCCCCCCn2cc[n+](C)c2)c1	< 1%	< 1%	–
c1cn(CCCCCCCCCCn2ccnc2)cn1	< 1%	< 1%	–
C[n+]1ccn(CCCCCCCCCCCCn2cc[n+](C)c2)c1	< 1%	< 1%	–
c1cn(CCCCCCCCCCCCCCCCCCCCn2ccnc2)cn1	< 1%	< 1%	–
C[n+]1ccn(CCCCCCCCCCCCCCCCCCCCn2cc[n+](C)c2)c1 [listing 2 of 3 here]	–	–	IC50 [5]: 420 µM
c1cn(CCCCn2ccnc2)cn1	< 1%	< 1%	–
C[n+]1ccn(CCCCCCCCCCn2cc[n+](C)c2)c1	< 1%	< 1%	–
C[n+]1ccn(CCCCCCCCCCCCCCCCCCCCCCn2cc[n+](C)c2)c1	78%	95%	inhibition [6]: 100%; inhibition [7]: < 1%; inhibition [8]: < 1%; inhibition [9]: < 1%; inhibition [10]: 78%; inhibition [11]: 100%; inhibition [12]: 78%; inhibition [13]: < 1%; IC50 [5]: 400 µM
C[n+]1ccn(CCCCCCCCCCCCCCCCCCCCn2cc[n+](C)c2)c1 [listing 3 of 3 here]	40.7% and 54%	79.2% and 84%	inhibition [6]: 96.8% and 91%; inhibition [7]: < 1%; inhibition [8]: < 1%; inhibition [9]: < 1%; inhibition [10]: 80% and 94.4%; inhibition [11]: 100%; inhibition [12]: 40.7% and 54%; inhibition [14]: < 1%; inhibition [13]: < 1%; inhibition [15]: inactive; inhibition [16]: inactive
C[n+]1ccn(CCCCCCCCCCCn2cc[n+](C)c2)c1	< 1%	< 1%	–
c1cn(CCCCCCCCCCCn2ccnc2)cn1	< 1%	< 1%	–
